Rows were chosen to be rich in hits. Some 3% of all compounds tested hit in one or more screens of this group.
5HT1a ag – agonists of human 5-HT1a serotonin receptor. P08908. CHO 5-HT1a Ga15 NFAT-bla reporter, FRET ratio; 0% basal, 100% maximal reference agonist. activation, % at 10 µM. 65,000 compounds, 0.56% hits. AID 567;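 active = activation above the screen-wide mean activation plus 3 SD, cut at about 19% in these data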;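 note: 0% = DMSO wells and 100% = 5-CT at EC100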
5-HT1A blocker – 5-HT1a (human) receptor antagonism; P08908; CHO 5-HT1a Ga15 NFAT-bla reporter, antagonist mode; inhibition, % at 10 µM; 62,000 compounds, 0.68% hits;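 active = inhibition above the mean of all tested compounds plus 3 SD, cut at about 43% in these data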;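 note: receptor stimulated by 5-CT agonist at 100 nM near EC80; beta-lactamase reporter measured by ratiometric fluorescence of a cleavable substrate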
HTR1E antagonist – antagonists of human 5-HT1E serotonin receptor; P28566; CHO 5-HT1E Ga15 NFAT-bla reporter, FRET, antagonist; 65,000 compounds, 0.99% hits; AID 571; inhibition, % at 6 µM;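 active = inhibition above a set limit, the mean inhibition across every tested compound plus 3 SD, cut at about 29% in these data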;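 note: signal is the 460 over 535 nm emission ratio of beta-lactamase substrate; 0% = agonist plus DMSO wells and 100% = wells without agonist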
5HT1E ag – agonists of human 5-HT1E serotonin receptor. activation, % at 6 µM. AID 574. P28566. 65,000 compounds, 0.69% hits. CHO 5-HT1E Ga15 NFAT-bla reporter, FRET; 0% DMSO wells, 100% control agonist wells;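 active = activation above a set limit, the screen-wide mean activation plus 3 SD, cut at about 8.5% in these data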;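 note: 100% = positive control agonist at 1 µM giving full maximal response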
S1P1 ag-PAM – activates or potentiates agonism at human S1P1 receptor; 56,000 compounds, 0.57% hits; P21453; S1P1 CRE-bla cells, forskolin, beta-lactamase FRET, potentiator mode; S1P1 agonist co-added at EC20, 2 nM; 100% = saturating reference agonist, 0% = basal; activation, % at 9.5 µM; AID 449;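 active = activation above a cutoff set at the mean activation of all tested compounds plus 3 SD, cut at about 54% in these data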;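 note: forskolin at 4 µM as EC80 and the EC20 agonist is SEW2871; 100% = SEW2871 at its EC100 plus forskolin at EC80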
S1P3 ag – activates the human S1P3 receptor. Q99500. S1P3 NFAT-BLA reporter cells, agonism, FRET ratio; relative to 1 µM S1P, basal subtracted. activation, % at 4.5 µM. 60,000 compounds, 0.1% hits. AID 373;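 active = activation above the screen-wide mean plus 3 SD, cut at about 4.5% in these data, passing the limit was not always enough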
Target sequence (Q99500 whole entry, looked up): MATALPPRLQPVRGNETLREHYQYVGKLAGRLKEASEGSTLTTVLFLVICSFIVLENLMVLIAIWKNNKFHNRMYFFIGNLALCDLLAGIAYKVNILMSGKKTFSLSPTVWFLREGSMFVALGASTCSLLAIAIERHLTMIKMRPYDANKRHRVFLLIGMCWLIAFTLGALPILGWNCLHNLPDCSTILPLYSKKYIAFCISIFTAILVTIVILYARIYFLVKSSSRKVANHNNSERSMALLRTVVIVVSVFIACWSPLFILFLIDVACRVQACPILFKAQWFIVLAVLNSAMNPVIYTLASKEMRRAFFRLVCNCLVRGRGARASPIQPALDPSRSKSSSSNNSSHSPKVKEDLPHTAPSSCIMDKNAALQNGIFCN
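Measure – % activation relative to 1 µM S1P (100%), per plate · System – stable CHO line with human S1P3, Gα16, NFAT-BLA reporter · Timing – cells plated overnight, compound 4 h 37 °C, substrate 2 h RT · Technique – fluorescent BLA substrate, ex 405 nm, em 460/535 nm ratio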
Active calls of the source: *; nt = not tested or not shown.

SMILES | 5HT1a ag | 5-HT1A blocker | HTR1E antagonist | 5HT1E ag | S1P1 ag-PAM | S1P3 ag
O=C(CSc1nnc(-c2ccco2)o1)NC1CC2CCC1C2 (stereo not drawn) | 1 | 13 | 3 | -1 | nt | -1
Cc1ccc(OCCn2cc(/C(N)=N/O)c3ccccc32)cc1C | 4 | 42 | 36* | 1 | 68* | -1
Cn1c(C(=O)N2CCCc3ccccc32)cc2sccc21 | -2 | 2 | -3 | -1 | 86* | 1
Cc1cc(C(=O)CSc2nc(N)cc(N)n2)c(C)n1CCc1ccc(F)cc1 | 3 | -10 | 4 | 0 | 31 | 0
CC(C)(C)N1C(=O)Cc2c1nc(N)c1c(N)nc(N3CCCCC3CO)c(C#N)c21 (stereo not drawn) | -1 | 53* | 34* | 0 | -40 | 0
COC(=O)c1cc2sccc2n1CC(=O)N1CCCc2ccccc21 | -3 | 17 | 1 | 0 | 2 | -1
COC(=O)C(Cc1cncn1COCc1ccccc1)NC(=O)OC(C)(C)C (stereo not drawn) | -2 | 9 | -5 | 0 | -16 | 0
COc1ccc(-c2noc(-c3ccccc3C(=O)Nc3cccc(OC)c3)n2)cc1 | 0 | 37 | -7 | -1 | 14 | -1
COc1ccccc1-c1cc(C(=O)Nc2ccccc2SC)no1 | -3 | -1 | 0 | 0 | 94* | 0
O=C(NCCCN1CCN(c2cccc(Cl)c2)CC1)c1cccc(N2CCCC2=O)c1 | 2 | 89* | 0 | 2 | nt | nt
Cc1ccc(Nc2nc(C)c(CCC(C)C)c(=O)[nH]2)cc1 | -4 | -9 | -3 | 1 | 8 | -1
CSc1ccccc1NC(=O)c1cccnc1 | -1 | -12 | -3 | 48* | 4 | 1
COc1ccccc1N1CCN(C(c2ccc(C)cc2)c2nnnn2C(C)C)CC1 (stereo not drawn) | -3 | 31 | -1 | 0 | -31 | -1
CCCCOc1ccc(S(=O)(=O)Nc2cccnc2)cc1 | -4 | 2 | 3 | 0 | 85* | -1
Cc1cc(C(=O)O)c(CCCN)s1 | 1 | -12 | -1 | 0 | -17 | 0
c1ccc(CNc2ncnc3ccccc23)cc1 | -1 | 19 | 9 | 0 | 106* | -2
O=C(CSc1nc2ccccc2c(=O)n1CC1CCCCC1)N1CCOCC1 | 2 | nt | 3 | 0 | 2 | -4
COCCn1cnnc1SCC(=O)Nc1ccccc1C(=O)Nc1ccc2c(c1)OCO2 | -3 | 2 | -3 | 0 | -8 | 0
CCn1ncc2c(OCc3ccc(C#N)cc3)cc(C)nc21 | 5 | 8 | 10 | 0 | -4 | -1
CN(C)Cc1cc(CCNC(=O)c2ccc(Cl)cc2)ccc1O | -3 | 27 | 7 | 14* | 10 | 0
Cc1nn(C)c(C)c1S(=O)(=O)N(CC(=O)NCCN1CCOCC1)c1ccc(C(C)C)cc1 | -3 | -11 | 7 | 1 | -18 | -1
CN(C)c1ccc(/C=C/C(O)=C2/C(=O)N(C)C3(C)CC2c2ccccc2O3)cc1 (stereo not drawn) | 12 | 54* | 53* | 3 | -6 | -1
CCN(CC)c1ccc(NC(=O)C2CCCN(S(=O)(=O)c3cccnc3)C2)c(C)c1 (stereo not drawn) | 0 | -4 | 32* | 0 | 14 | -1
CCSCc1nnc(SCC(=O)c2ccc(OC)cc2)n1C | 1 | 0 | 3 | 0 | nt | -1
COc1cc2c(cc1OC)CN(Cc1cccs1)CC2 | -2 | 4 | 0 | 13* | -19 | 0
COc1ccc2c(c1)c1nnc(SC)nc1n2C | 2 | 4 | 13 | 17* | -52 | 1
Cc1noc(C)c1CSc1cc(C)c2ccccc2n1 | 0 | 12 | -9 | 1 | 32 | -1

Compound activity (PubChem BioAssay)
